Measured values reported in ChEMBL document CHEMBL1143913, “Pyrimidinone-peptoid hybrid molecules with distinct effects on molecular chaperone function and cell proliferation” (Bioorg Med Chem, 2008).

How the values were obtained:
SK-BR-3 = assay: Antiproliferative activity against human SK-BR3 cells after 96 hrs by MTS assay; assay type: functional; details: SK-BR-3, 96 h
Procedure, shortened: (§1)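 Cells were kept in exponential growth in DMEM with 10% FBS, 1% penicillin and 1% glutamine, seeded at 4,000 per well and grown 48 h, with a time-zero plate counted. They were then exposed for 72 h to DMSO (1 v/v) or a concentration range in quadruplicate. Cell number was read by MTS/N-methylphenazine methylsulfate absorbance at 490 minus 630 nm. GI50 is relative to DMSO over the 72 h or 96 h period, and values above 50 µM are given as >50.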

HT-29 = assay: Antiproliferative activity against human HT29 cells after 96 hrs by MTS assay; assay type: functional; details: HT-29, 96 h; procedure, shortened: as §1
MCF7 = assay: Antiproliferative activity against human MCF7 cells after 96 hrs by MTS assay; assay type: functional; details: MCF7, 96 h; procedure, shortened: as §1
Saccharomyces cerevisiae [1] = assay: Inhibition of SV40 T antigen-stimulated Hsp70 ATPase in yeast assessed as ATP hydrolysis relative to control
Procedure, shortened: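 Yeast Ssa1p was pre-bound to ATP and run as a single-turnover assay with purified SV40 TAg (0.4 µM). Compound (300 µM) or DMSO was added at 60 s, and that time was set to zero. Runs were averaged over multiple experiments, kinetics were fitted, and the value is the fold change in TAg-stimulated ATP hydrolysis versus DMSO.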

Saccharomyces cerevisiae [2] = assay: Inhibition of yeast Hsp70 ATPase assessed as ATP hydrolysis relative to control
Procedure, shortened: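 Purified yeast Hsp70 (Ssa1p) was pre-bound to ATP and run as a single-turnover assay, so that only the hydrolysis step is measured. Compound (300 µM) or DMSO was added at 0 s, and that time was set to zero. Results from multiple experiments were averaged, kinetics were fitted, and the value is the fold change in hydrolysis versus DMSO.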

[3] = Binding affinity to Hsp70
[4] = Binding affinity to Hsp90

SMILES | GI50 (SK-BR-3) [µM] | GI50 (HT-29) [µM] | GI50 (MCF7) [µM] | Fold change (Saccharomyces cerevisiae [1]) | Fold change (Saccharomyces cerevisiae [2]) | EC50 (SK-BR-3; read-out: ED50 (the source's name)) [µM] | Kd [3] [µM] | Kd [4] [µM]
CC(C)(C)NC(=O)C(c1ccc(I)cc1)N(CCN1CCOCC1)C(=O)CCCNC(=O)c1ccccc1 (stereo not given) | > 50 | > 50 | > 50 | -2 | 1.1 | – | – | –
COC(=O)CCCCCN1C(=O)NC(c2ccc(-c3ccccc3)cc2)C(C(=O)OCc2ccccc2)=C1C (stereo not given) | > 50 | – | – | -1.2 | 2.6 | – | – | –
CCCCCCN(C(=O)CCCCCN1C(=O)NC(c2ccc(-c3ccccc3)cc2)C(C(=O)OCc2ccccc2)=C1C)C(C(=O)NCCCC)c1cccc(C(=O)OC)c1 (stereo not given) | > 50 | – | – | -2 | 3.7 | – | – | –
CC1=C(C(=O)OCc2ccccc2)C(c2ccc(C(F)(F)F)cc2)NC(=O)N1CCCCCC(=O)O (stereo not given) | > 50 | – | – | 1.1 | 1.2 | – | – | –
CCCCCCN(C(=O)CCCCCN1C(=O)NC(c2ccc(-c3ccccc3)cc2)C(C(=O)OCc2ccccc2)=C1C)C(C(=O)NCCCC)C1CCCCC1 (stereo not given) | > 50 | – | – | 1.1 | 3.2 | – | – | –
CC1=C(C(=O)OCc2ccccc2)C(C2CC2)NC(=O)N1CCCCCC(=O)O (stereo not given) | > 50 | – | – | 1 | 1.1 | – | – | –
CCCCNC(=O)C(c1ccc(OCC(=O)OC)c(C(=O)OC)c1)N(CCc1c[nH]c2ccccc12)C(=O)CCCCCN1C(=O)NC(c2ccc(-c3ccccc3)cc2)C(C(=O)OCc2ccccc2)=C1C (stereo not given) | > 50 | – | – | -1.3 | 10.3 | – | – | –
CC1=C(C(=O)OCc2ccccc2)C(c2cccc([N+](=O)[O-])c2)NC(=O)N1CCCCCC(=O)O (stereo not given) | > 50 | – | – | 1.1 | -1.1 | – | – | –
COC(=O)CCCCCN1C(=O)NC(C2CC2)C(C(=O)OCc2ccccc2)=C1C (stereo not given) | > 50 | – | – | 1 | 1.9 | – | – | –
CCCCCCN(C(=O)CCCCCN1C(=O)NC(c2ccc(-c3ccccc3)cc2)C(C(=O)OCc2ccccc2)=C1C)C(C)C(=O)NCCCC (stereo not given) | > 50 | – | – | 1 | 1.6 | – | – | –
CCCCCCN(C(=O)CCCCCN1C(=O)NC(c2ccc(C(F)(F)F)cc2)C(C(=O)OCc2ccccc2)=C1C)C(C(=O)NCCCC)c1ccc(OCC(=O)OC)c(C(=O)OC)c1 (stereo not given) | > 50 | – | – | -4.8 | 1 | – | – | –
CCCCCCN(C(=O)CCCCCN1C(=O)NC(c2ccc(-c3ccccc3)cc2)C(C(=O)OCc2ccccc2)=C1C)C(C(=O)NCCCC)c1ccccc1 (stereo not given) | > 50 | – | – | 1.1 | 3.2 | – | – | –
CCCCNC(=O)C(c1ccc(-c2ccccc2)cc1)N(CCN1CCOCC1)C(=O)CCCCCN1C(=O)NC(c2ccc([N+](=O)[O-])cc2)C(C(=O)OCc2ccccc2)=C1C (stereo not given) | > 50 | – | – | -5 | 2.3 | – | – | –
CC1=C(C(=O)OCc2ccccc2)C(c2ccccc2-c2ccccc2)NC(=O)N1CCCCCC(=O)O (stereo not given) | > 50 | – | – | -5 | 1 | – | – | –
CC1=C(C(=O)OCc2ccccc2)C(C2CCCCC2)NC(=O)N1CCCCCC(=O)O (stereo not given) | > 50 | – | – | 1.5 | 1 | – | – | –
CC1=C(C(=O)OCc2ccccc2)C(c2ccc([N+](=O)[O-])cc2)NC(=O)N1CCCCCC(=O)O (stereo not given) | > 50 | – | – | 1.1 | 1.2 | – | – | –
COC(=O)CCCCCN1C(=O)NC(c2ccccc2)C(C(=O)OCc2ccccc2)=C1C (stereo not given) | > 50 | – | – | -1.7 | 2.3 | – | – | –
CC1=C(C(=O)OCc2ccccc2)C(c2ccc(Cl)cc2)NC(=O)N1CCCCCC(=O)O (stereo not given) | > 50 | – | – | -1.6 | 1.3 | – | – | –
N=C(N)NCCCCCCC(=O)NC(O)C(=O)NCCCCNCCCN (stereo not given) [GUSPERIMUS] | – | – | – | – | – | – | 4 | 4

Further lines, results first:

GI50 (SK-BR-3) [µM] | GI50 (HT-29) [µM] | GI50 (MCF7) [µM] | Fold change (Saccharomyces cerevisiae [1]) | Fold change (Saccharomyces cerevisiae [2]) | EC50 (SK-BR-3; read-out: ED50 (the source's name)) [µM] | Kd [3] [µM] | Kd [4] [µM] | SMILES
8.8 | 3.1 | 7.8 | -1.8 | 1.5 | – | – | – | CCCCNC(=O)C(c1ccc(OCC(=O)OC)c(C(=O)OC)c1)N(CCOC)C(=O)CCCCCN1C(=O)NC(c2ccc(-c3ccccc3)cc2)C(C(=O)OCc2ccccc2)=C1C (stereo not given)
> 50 | – | – | 9.2 | 11.8 | – | – | – | CCCCCCN(C(=O)CCCCCN1C(=O)NC(c2ccc(-c3ccccc3)cc2)C(C(=O)OCc2ccccc2)=C1C)C(C(=O)NCCCC)c1ccc(O)cc1 (stereo not given)
> 50 | – | – | 2.1 | 19.1 | – | – | – | CCCCCCN(C(=O)CCCCCN1C(=O)NC(c2ccc(-c3ccccc3)cc2)C(C(=O)OCc2ccccc2)=C1C)C(C(=O)NCCCC)c1ccc(O)c(C(=O)OC)c1 (stereo not given)
6.9 | – | – | -1.1 | 1 | – | – | – | CCCCCCN(C(=O)CCCCCN1C(=O)NC(c2ccc([N+](=O)[O-])cc2)C(C(=O)OCc2ccccc2)=C1C)C(C(=O)NCCCC)c1ccc(OCC(=O)OC)c(C(=O)OC)c1 (stereo not given)
27 | > 50 | 14.7 | -2 | 1.7 | 8 | – | – | CCCCCCN(C(=O)CCCCCN1C(=O)NC(c2ccc(-c3ccccc3)cc2)C(C(=O)OCc2ccccc2)=C1C)C(C(=O)NCCCC)c1ccc(OCC(=O)OC)c(C(=O)OC)c1 (stereo not given)
6 | – | – | -1.5 | 1.1 | – | – | – | CCCCCCN(C(=O)CCCCCN1C(=O)NC(c2cccc([N+](=O)[O-])c2)C(C(=O)OCc2ccccc2)=C1C)C(C(=O)NCCCC)c1ccc(OCC(=O)OC)c(C(=O)OC)c1 (stereo not given)
6.3 | – | – | -2.1 | 1.2 | – | – | – | CCCCCCN(C(=O)CCCCCN1C(=O)NC(C2CCCCC2)C(C(=O)OCc2ccccc2)=C1C)C(C(=O)NCCCC)c1ccc(OCC(=O)OC)c(C(=O)OC)c1 (stereo not given)
6.5 | 4.8 | 2.4 | -1.1 | 1.1 | – | – | – | CCCCCCN(C(=O)CCCCCN1C(=O)NC(c2ccccc2)C(C(=O)OCc2ccccc2)=C1C)C(C(=O)NCCCC)c1ccc(OCC(=O)OC)c(C(=O)OC)c1 (stereo not given)
39 | – | – | -1.2 | 6.1 | – | – | – | CCCCNC(=O)C(c1ccc(OCC(=O)OC)c(C(=O)OC)c1)N(CCC1=CCCCC1)C(=O)CCCCCN1C(=O)NC(c2ccc(-c3ccccc3)cc2)C(C(=O)OCc2ccccc2)=C1C (stereo not given)
6.2 | 5.3 | 6.3 | -2.6 | 1.2 | – | – | – | CCCCCCN(C(=O)CCCCCN1C(=O)NC(C2CC2)C(C(=O)OCc2ccccc2)=C1C)C(C(=O)NCCCC)c1ccc(OCC(=O)OC)c(C(=O)OC)c1 (stereo not given)
48 | – | – | 1.2 | 1.1 | – | – | – | CCCCCCN(C(=O)CCCCCN1C(=O)NC(c2ccc(-c3ccccc3)cc2)C(C(=O)OCc2ccccc2)=C1C)C(C(=O)NCCCC)c1ccc(OCC(=O)OC)cc1 (stereo not given)
